Our source for the Ki values is ChEMBL document CHEMBL1127519, “1,3-Diarylindan-2-carboxylic acids, potent and selective non-peptide endothelin receptor antagonists” (J Med Chem, 1994).

By Ki is commonly meant the dissociation constant of the complex between target and ligand, obtained from inhibition or displacement. Low values mean a stronger hold on the target, high ones a looser hold on the target.

Assay [1] deals with T1, Endothelin receptor type B (Homo sapiens, UniProt P24530).
T1 sequence (P24530 whole entry): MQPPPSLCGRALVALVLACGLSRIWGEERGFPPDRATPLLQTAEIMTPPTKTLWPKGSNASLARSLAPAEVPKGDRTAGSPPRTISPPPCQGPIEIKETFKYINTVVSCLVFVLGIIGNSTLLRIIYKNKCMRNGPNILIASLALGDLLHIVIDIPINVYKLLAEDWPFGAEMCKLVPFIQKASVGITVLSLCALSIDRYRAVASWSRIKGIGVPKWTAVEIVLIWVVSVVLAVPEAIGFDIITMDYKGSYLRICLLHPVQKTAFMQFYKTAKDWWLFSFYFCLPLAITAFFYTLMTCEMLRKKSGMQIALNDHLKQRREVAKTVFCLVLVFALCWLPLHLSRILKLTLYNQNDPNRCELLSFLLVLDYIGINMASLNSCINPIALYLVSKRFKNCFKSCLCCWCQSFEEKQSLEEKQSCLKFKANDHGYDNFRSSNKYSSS
In words: Inhibition of [125I]ET1 binding to cloned human ET-B receptor. In short, it runs like this:
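Membranes from CHO cells stably expressing cloned human ET-B receptor (0.05 μg per tube) incubated with [125I]ET-1 (0.3 nM), without or with rising concentrations of unlabeled ligand, 30 °C for 1 h. Filtration separated bound from free, gamma counting. Nonspecific binding 2-5%. Apparent Ki derived from competition curves, n ≥ 3.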

The target in assay [2] is T2, Endothelin-1 receptor (Homo sapiens, UniProt P25101).
T2 sequence (P25101 whole entry): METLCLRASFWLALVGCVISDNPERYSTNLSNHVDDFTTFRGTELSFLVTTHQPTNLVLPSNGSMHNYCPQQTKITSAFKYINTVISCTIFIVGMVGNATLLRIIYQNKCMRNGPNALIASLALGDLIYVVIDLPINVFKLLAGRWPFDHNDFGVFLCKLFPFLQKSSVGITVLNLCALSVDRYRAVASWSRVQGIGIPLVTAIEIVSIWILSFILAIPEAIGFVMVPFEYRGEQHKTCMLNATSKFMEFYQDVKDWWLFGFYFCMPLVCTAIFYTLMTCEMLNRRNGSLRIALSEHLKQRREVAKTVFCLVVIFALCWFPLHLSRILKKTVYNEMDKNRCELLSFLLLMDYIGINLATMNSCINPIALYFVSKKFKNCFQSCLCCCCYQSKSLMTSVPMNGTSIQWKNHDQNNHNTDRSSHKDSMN
Description: Inhibition of [125I]ET1 binding to cloned human ET-A receptor. In short, it runs like this: (§1)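 Membranes from CHO cells stably expressing cloned human ET-A receptor (0.5 μg per tube) incubated with [125I]ET-1 (0.3 nM) alone or with increasing unlabeled ligand, 1 h at 30 °C. Bound and free separated by filtration and counted by γ-counter. Nonspecific binding 8-25%. Apparent Ki from competition curves, n ≥ 3.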

Assay [3] concerns the target T2, Endothelin-1 receptor. Description: Inhibition of [125I]ET1 binding to cloned human Endothelin A receptor. The gist of the method:
as §1

Turning to `COc1ccc([C@@H]2c3ccccc3[C@H](c3ccc(OC)cc3)[C@H]2C(=O)O)cc1`, the Ki in assay [1] was 2440 nM; at Endothelin-1 receptor [2], 422 nM.

With `COc1ccc([C@H]2c3ccccc3[C@@H](c3ccc4c(c3)OCO4)[C@@H]2C(=O)O)cc1`, the Ki in assay [1] stood at 757 nM; at Endothelin-1 receptor [2], 43 nM.

For `COc1ccc([C@H]2c3ccccc3[C@@H](c3ccccc3)[C@@H]2C(=O)O)cc1`, the Ki in assay [1] was greater than 30000 nM; on Endothelin-1 receptor [3], 5670 nM.

In the case of `CCCOc1ccc2c(c1)[C@@H](c1ccc(OC)cc1)[C@H](C(=O)O)[C@H]2c1ccc2c(c1)OCO2`, the values for the Ki (in assay [1]; at Endothelin-1 receptor [2]) were 1040 nM and 11.3 nM, respectively.

Take `O=C(O)[C@H]1[C@H](c2ccccc2)c2ccccc2[C@@H]1c1ccccc1`: the Ki was greater than 30000 nM in assay [1] and 11200 nM at Endothelin-1 receptor [2].

As to `COc1ccc([C@@H]2c3cc(O)ccc3[C@H](c3ccc4c(c3)OCO4)[C@H]2C(=O)O)cc1`, the Ki in assay [1] is 483 nM; at Endothelin-1 receptor [2] it was 15 nM.

As to `CCCOc1ccc2c(c1)[C@@H](c1ccc(OC)cc1OCC(=O)O)[C@H](C(=O)O)[C@H]2c1ccc2c(c1)OCO2` [SB-209670], the Ki in assay [1] stood at 14.7 nM; at Endothelin-1 receptor [2], 0.43 nM.
